Screening results deposited in PubChem by Sanford-Burnham Center for Chemical Genomics.
A selection follows.
HKDC1 activator – HKDC1 hexokinase activators, primary screen, biochemical, fluorescence, uHTS; Q2TB90; recombinant HKDC1, G6PDH/diaphorase resazurin fluorescence; stronger effect = lower value; activity change, negative = activation, % at 20 µM; 340,000 tested, 0.056% active; AID 493187, 2011;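 active means activation of 40% or more at 20 µM, a change of -40% or lower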
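Signal: coupled resazurin-to-resorufin fluorescence, Ex 525/Em 613 nm. Test system: in-house human HKDC1 enzyme, G6PDH and diaphorase coupling enzymes. Quantity: HKDC1 5 µg/mL. Timing: 90 min reaction at room temperature, dark.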
Large screens that a line does not name were inactive.

CCCCNCCOCCOc1ccccc1-c1ccccc1	HKDC1 activator -59
Nc1nc(Cl)c(N)c(NCC2(CO)CC(CCc3ccccc3)C2)n1 (stereo not given)	none
COc1ccc(NC(=O)CSc2ccc(-c3ccco3)nn2)cc1OC	none
Cc1cc(C)nc(Nc2n[nH]c(-c3ccc(C(C)(C)C)cc3)n2)n1	HKDC1 activator -51
Cn1cnnc1SC1c2cccc3cccc(c23)C1NS(=O)(=O)c1ccccc1 (stereo not given)	HKDC1 activator -49
O=C(O)CN1C(=O)/C(=C2\C(=O)N(Cc3ccccc3Cl)c3ccccc32)SC1=S	none
O=C(O)c1[nH]c2ccccc2c1C(c1cc(Cl)cc([N+](=O)[O-])c1O)c1c(C(=O)O)[nH]c2ccccc12	none
Cc1ccc(C)c(S(=O)(=O)Nc2ccc(O)c3ccccc23)c1	none
COc1cc(/C=C2\SC(=O)N(c3ccc(Cl)cc3)C2=O)cc([N+](=O)[O-])c1O	none
O=C(CSc1nc(-c2ccc(F)cc2)nc2c1Cc1ccccc1O2)Nc1cccc(C(=O)O)c1	none
c1ccc2oc(C3=NNC(=NC4CC4)SC3)cc2c1	HKDC1 activator -47
COc1cc(N=c2ssnc2Cl)cc(OC)c1OC	HKDC1 activator -100
COc1cc2c(C#N)c(N3CCc4ccccc4C3)nc(N)c2c(N)n1	none
Cc1ccc(S(=O)(=O)/N=C2/C=C(Sc3ncn[nH]3)C(=O)c3ccccc32)cc1	none
Cn1cnc([N+](=O)[O-])c1Sc1ccc(Br)cc1	HKDC1 activator -58
CC(=O)N1CCN(C2c3cccc4cccc(c34)C2NS(=O)(=O)c2ccccc2)CC1 (stereo not given)	HKDC1 activator -49
O=C(O)c1cc(N2N=C(C(F)(F)F)/C(=C/C=C/c3ccco3)C2=O)ccc1Cl	none
COc1ccc(N=C2NN=C(c3ccc4c(c3)OCCO4)CS2)cc1	HKDC1 activator -84
COc1ccc(C2=CC3=C(Br)C(=O)C(C)(OC(=O)c4cccs4)C(=O)C3=CO2)cc1 (stereo not given)	none
Cc1ccc(-n2c3nc(=O)[nH]c(=O)c-3cc3cc([N+](=O)[O-])ccc32)cc1C	none
COc1cccc2cc(C(=O)Nc3ccc(F)cc3)c(=Nc3ccc(C(=O)O)cc3)oc12	none
CN1CCN(C2=C(Cl)C(=O)c3ccccc3C2=O)CC1	none
C=CC1=C(C(=O)O)N2C(=O)C(NC(=O)Cc3ccccc3)C2SC1 (stereo not given)	none
CC1=NOC(=O)/C1=C\c1ccc(-c2cccc(Cl)c2)o1	none
O=C1/C(=C/Nc2cccc([N+](=O)[O-])c2)CCc2ccccc21	none
CC(CCC(C)C(C)(C)C)[C@@H]1CC[C@H]2C3C[C@H](OS(O)(=S)=S)[C@H]4C[C@H](OS(O)(=S)=S)[C@@H](OS(O)(=S)=S)C[C@]4(C)[C@H]3CC[C@]12C (stereo partly drawn) (tested in a mixture with another compound)	none
Cc1nn(-c2ccccc2)c(Cl)c1CN(C(=O)CCl)c1ccc(Cl)cc1	none
O=C(O)c1cc(O)c2c(c1)[C@@H]([C@H]1c3cc(C(=O)O)cc(O)c3C(=O)c3c(O[C@@H]4O[C@H](CO)[C@@H](O)[C@H](O)[C@H]4O)cccc31)c1cccc(OC3O[C@H](CO)[C@@H](O)[C@H](O)[C@H]3O)c1C2=O (stereo not given in full)	none
COc1ccc(C2=CC3=C(Br)C(=O)C(C)(OC(=O)c4ccco4)C(=O)C3=CO2)cc1 (stereo not given)	none
O=S(=O)(c1ccc(N=C2NN=C(c3cc(F)ccc3F)CS2)cc1)N1CCOCC1	HKDC1 activator -308
COc1ccc(S(=O)(=O)/N=C2/C=CC(=O)C(C)=C2C)cc1	none
Nc1nc(-c2cccc(Br)c2)cs1	HKDC1 activator -65
Cn1c(SSc2ccc(-c3cccnc3)n2C)ccc1-c1cccnc1	HKDC1 activator -341.5
COc1cc2c(cc1OC)-c1cc(NCc3ccccn3)nc(=O)n1CC2	none
NC(=S)N/N=C/c1ccc(Br)o1	HKDC1 activator -55.3
CCCC[n+]1c2ccccc2cc2ccccc21	none
O=C1C=C(N(CCO)Cc2ccccc2)c2ccccc2C1=O	none
O=C(CSc1n[nH]c(=O)[nH]c1=O)Nc1ccc2c(c1)C(=O)c1ccccc1C2=O	none
O=C1C=C(NCc2ccccc2)c2ccccc2C1=O	none
COc1cc(N(C)C)ccc1C=c1c2ccccc2n2c1cc(-c1ccccc1)[n+]2C	none
CC(NNC(=S)N1CCN(c2ccccn2)CC1)c1nccc2ccccc12 (stereo not given)	HKDC1 activator -42
Oc1ccc(O)c(Cc2nc3ccccc3[nH]2)c1	none
CCc1nc2sc3c(=O)[nH]cnc3c2c2c1CSC(C)(C)C2	none
COCCN(C(=O)COC(=O)c1cc2c(s1)CCC2)c1c(N)n(Cc2ccccc2)c(=O)[nH]c1=O	none
COC(=O)c1ccccc1NC1=C/C(=N\S(=O)(=O)c2ccc(C(=O)O)cc2)c2ccccc2C1=O	none
Cc1ccc(S(=O)(=O)Nc2ccc(O)c3ccccc23)c(C)c1	none
Cc1ccc(Sc2ccc(/C=C3/C(=O)NN(c4ccccc4)C3=O)o2)cc1	none
CC[n+]1c(/C=C2\Sc3ccccc3N2C)ccc2cccc(C)c21	HKDC1 activator -40
O=C(NC1=C(NC2CCS(=O)(=O)C2)C(=O)c2ccccc2C1=O)c1ccccc1 (stereo not given)	none
O=C1C=CC2(C=C1)O[C@H](Cc1ccccc1)[C@@H](Cc1ccccc1)O2	none
CCOC(=O)C1=C(O)c2ccccc2C(=O)/C1=C\c1ccc(C)cc1	none
COc1ccc(-c2nc3c(c(=O)n(C)c(=O)n3C)n2CC2CC(c3ccccc3)=NO2)cc1OC (stereo not given)	HKDC1 activator -48
Cc1cc(O)c(C=O)c2c1C(=O)Oc1c(CO)c(O)c3c(c1O2)C(O)OC3=O (stereo not given)	none
COc1ccc2c(c1)c(=O)oc1c(C)c(OCc3cc(C(=O)O)oc3C)ccc12	none
C=CCN1C=C2C(=O)C(C)(OC(=O)CCC(=O)OC)C(=O)C(Br)=C2C=C1c1ccc(OC)cc1 (stereo not given)	none
CN(C)C(=O)/C(C#N)=C\c1cc(Br)c(Sc2ccc(Cl)cc2)o1	none
O=C(CN(C(=O)CCC(=O)Nc1ccccn1)c1ccc2c(c1)OCO2)NCc1ccc(F)cc1	HKDC1 activator -45.5
O=C(N/N=C/c1ccc[nH]1)c1sc2ccccc2c1Cl	HKDC1 activator -42
CCCCC[C@H](O)/C=C/[C@@H]1[C@@H](C/C=C\CCCC(=O)OC)[C@@H](O)C[C@H]1O	none
CCOc1ccc2c(ccc(/C=C/c3cc(C)c4cccnc4c3O)[n+]2C)c1	none
CC(=NNC(=S)N1CC2CCC(CC2)C1)c1ccncn1	HKDC1 activator -54.1
COc1cc2c(cc1OC)C(c1cc(Br)ccc1F)N(C(=O)CCl)CC2 (stereo not given)	none
O=c1cc(O)sc2ccccc12	none
O=C(O)CSc1cc(NS(=O)(=O)c2cccc([N+](=O)[O-])c2)c2ccccc2c1O	none
CN(C)c1ccc(C=c2c3ccccc3n3c2cc(-c2ccccc2)[n+]3C)cc1	none
Cc1cc(C)n2nc(SCc3nnc(SCc4ccccc4C)s3)nc2n1	none
COC(=O)CCC(=O)OC1(C)C(=O)C2=CN(c3ccccc3)C(c3ccc(OC)cc3)=CC2=C(Br)C1=O (stereo not given)	none
O=C1NN(c2cccc(Br)c2)C(=O)/C1=C/c1ccc(-c2cc([N+](=O)[O-])ccc2O)o1	none
O=C(N/N=C/c1ccc(O)cc1O)/C(=C/c1ccccc1)CCO	HKDC1 activator -40
Cc1ccc(-c2ccc(/C=C3\C(=O)ON=C3c3ccccc3)o2)c([N+](=O)[O-])c1	none
Cc1[nH]c2ccccc2c1C1=CC(=O)C=CC1=O	none
CCc1nc2c(c(=O)c3ccccc3n2C)c(=O)n1-c1ccc(F)cc1	none
CC(=O)NC1C(=O)N(CCN2CCOCC2)c2ccc(Br)cc21 (stereo not given)	none
CCOc1ccc2c(c1)C(NC(C)=O)C(=O)N2CCN1CCOCC1 (stereo not given)	none
Cc1cc(C(=O)N=Nc2c(O)n(C(C)C)c3ccccc23)n[nH]1	none
CC(NC1=CC(=O)c2cccnc2C1=O)C(O)c1ccccc1 (stereo not given)	none
O=C(Nc1ccc2nc(-c3ccco3)c(-c3ccco3)nc2c1)N1CCCCCC1	none
